ChEMBL document CHEMBL2417547 (J Med Chem, 2013)

Key:
[1] = molecular target: T1, Cytochrome P450 11B1, mitochondrial (Homo sapiens, UniProt P15538); experiment: Inhibition of human CYP11B1 expressed in hamster V79MZh cells using [1,2-3H]-11-deoxycorticosterone as substrate; assay type: cell-based
T1 sequence (P15538 whole entry): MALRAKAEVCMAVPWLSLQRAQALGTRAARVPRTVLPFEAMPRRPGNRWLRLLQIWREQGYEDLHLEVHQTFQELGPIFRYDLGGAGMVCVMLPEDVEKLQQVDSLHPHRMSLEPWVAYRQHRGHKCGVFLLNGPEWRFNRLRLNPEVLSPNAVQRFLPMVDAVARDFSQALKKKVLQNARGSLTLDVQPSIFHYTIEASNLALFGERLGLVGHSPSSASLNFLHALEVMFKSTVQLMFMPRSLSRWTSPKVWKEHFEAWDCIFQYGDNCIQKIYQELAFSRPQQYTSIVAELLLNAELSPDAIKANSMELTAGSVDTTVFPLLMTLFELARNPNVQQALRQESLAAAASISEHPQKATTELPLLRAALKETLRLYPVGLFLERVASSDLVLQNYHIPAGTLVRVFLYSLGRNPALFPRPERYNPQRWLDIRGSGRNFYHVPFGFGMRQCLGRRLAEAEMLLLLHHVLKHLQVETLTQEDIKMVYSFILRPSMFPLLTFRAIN
Procedure, shortened: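 V79MZh hamster fibroblasts expressing human CYP11B1 or CYP11B2 were incubated with [1,2-3H]-11-deoxycorticosterone (100 nM) plus inhibitor at a range of concentrations. The selectivity factor is IC50(CYP11B2)/IC50(CYP11B1).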

[2] = Half life in human liver S9 fraction at 1 uM by LC-MS/MS analysis; assay type: ADME, subcellular
Procedure, shortened: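 Pooled human liver S9 fraction, 1 mg/mL, with 2 mM NADPH regenerating system, 1 mM UDPGA and 0.1 mM PAPS (phase I and II). Compound at 1 μM, 37 °C, sampled at 0, 5, 15 and 60 min. Stopped with cold acetonitrile containing internal standard. Remaining compound measured by LC-MS/MS and used to derive t1/2. Mean of more than three repeats.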

[3] = Half life in human plasma at 1 uM by LC-MS/MS analysis; assay type: ADME, cell-free
Procedure, shortened: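 Compound at 1 μM in pooled heparinized plasma of the stated species, 37 °C, sampled at 0, 10, 30, 60 and 150 min. Proteins precipitated with 5 volumes of cold acetonitrile containing internal standard. Remaining compound quantified by LC-MS/MS to give half-life.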

[4] = Half life in rat liver S9 fraction at 1 uM by LC-MS/MS analysis; assay type: ADME, subcellular
Procedure, shortened: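 Test compound at 1 μM with 1 mg/mL pooled rat liver S9, 2 mM NADPH regenerating system, 1 mM UDPGA and 0.1 mM PAPS (phase I and II), 37 °C. Sampled at 0, 5, 15 and 60 min and quenched with 2 volumes of cold acetonitrile containing internal standard. Remaining compound measured by LC-MS/MS to give t1/2 and CLint; mean of more than three repeats.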

Cytochrome P450 3A4 = Cytochrome P450 3A4 (Homo sapiens, UniProt P08684); experiment: Inhibition of CYP3A4 (unknown origin) using 7-benzyloxy trifluoromethylcoumarin as substrate; assay type: ADME
Cytochrome P450 3A4, sequence (P08684 whole entry): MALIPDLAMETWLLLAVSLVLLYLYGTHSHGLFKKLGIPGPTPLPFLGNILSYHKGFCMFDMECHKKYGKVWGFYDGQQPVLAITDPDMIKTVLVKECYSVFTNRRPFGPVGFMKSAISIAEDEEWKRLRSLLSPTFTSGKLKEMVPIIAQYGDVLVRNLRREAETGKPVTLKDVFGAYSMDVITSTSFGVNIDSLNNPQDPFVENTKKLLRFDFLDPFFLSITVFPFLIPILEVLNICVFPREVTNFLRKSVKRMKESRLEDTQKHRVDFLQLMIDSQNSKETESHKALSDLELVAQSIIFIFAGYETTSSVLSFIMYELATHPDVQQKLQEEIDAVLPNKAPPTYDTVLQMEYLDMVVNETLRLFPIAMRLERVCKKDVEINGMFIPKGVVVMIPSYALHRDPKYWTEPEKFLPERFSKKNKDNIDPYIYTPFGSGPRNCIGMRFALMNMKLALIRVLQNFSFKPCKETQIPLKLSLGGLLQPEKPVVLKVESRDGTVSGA
Procedure, shortened: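 Commercial CYP3A4/BFC inhibitor screening kit with 7-benzyloxy-trifluoromethylcoumarin as substrate at 50 μM, run per the kit instructions. IC50 determined.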

CYP17 = molecular target: T2, CYP17 (Homo sapiens, UniProt P05093); experiment: Inhibition of human CYP17 expressed in Escherichia coli co-expressing rat NADPH-P450 reductase using progesterone as substrate at 2 uM relative to control; conditions: probe progesterone
T2 sequence (P05093 whole entry): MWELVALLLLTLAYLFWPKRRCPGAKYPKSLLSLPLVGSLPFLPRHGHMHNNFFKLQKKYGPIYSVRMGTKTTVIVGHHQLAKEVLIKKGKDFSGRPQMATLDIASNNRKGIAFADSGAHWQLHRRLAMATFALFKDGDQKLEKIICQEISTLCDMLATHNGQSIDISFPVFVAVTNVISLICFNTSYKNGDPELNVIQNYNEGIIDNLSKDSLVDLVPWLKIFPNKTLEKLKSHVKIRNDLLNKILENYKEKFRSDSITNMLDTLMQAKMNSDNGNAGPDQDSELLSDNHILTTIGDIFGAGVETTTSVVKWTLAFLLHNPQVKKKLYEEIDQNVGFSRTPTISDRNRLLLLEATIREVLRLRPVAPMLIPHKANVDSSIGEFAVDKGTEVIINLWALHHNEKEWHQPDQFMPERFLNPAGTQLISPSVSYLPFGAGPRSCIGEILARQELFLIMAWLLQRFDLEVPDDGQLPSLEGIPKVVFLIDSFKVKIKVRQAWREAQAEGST
Procedure, shortened: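 Human CYP17 expressed in E. coli, co-expressing rat NADPH-P450 reductase. Progesterone substrate at 25 μM with NADPH cofactor. Test compound at 2 μM. Percent inhibition is the mean of at least three experiments (deviations <25%); values ≤5% are treated as not significant.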

CYP19 (aromatase) = molecular target: T3, CYP19 (aromatase) (Homo sapiens, UniProt P11511); experiment: Inhibition of microsomal CYP19 in human placenta using [1beta-3H]-androstenedione as substrate at 2 uM by 3H2O method relative to control; conditions: placental microsomes, probe [1beta-3H]-androstenedione
T3 sequence (P11511 whole entry): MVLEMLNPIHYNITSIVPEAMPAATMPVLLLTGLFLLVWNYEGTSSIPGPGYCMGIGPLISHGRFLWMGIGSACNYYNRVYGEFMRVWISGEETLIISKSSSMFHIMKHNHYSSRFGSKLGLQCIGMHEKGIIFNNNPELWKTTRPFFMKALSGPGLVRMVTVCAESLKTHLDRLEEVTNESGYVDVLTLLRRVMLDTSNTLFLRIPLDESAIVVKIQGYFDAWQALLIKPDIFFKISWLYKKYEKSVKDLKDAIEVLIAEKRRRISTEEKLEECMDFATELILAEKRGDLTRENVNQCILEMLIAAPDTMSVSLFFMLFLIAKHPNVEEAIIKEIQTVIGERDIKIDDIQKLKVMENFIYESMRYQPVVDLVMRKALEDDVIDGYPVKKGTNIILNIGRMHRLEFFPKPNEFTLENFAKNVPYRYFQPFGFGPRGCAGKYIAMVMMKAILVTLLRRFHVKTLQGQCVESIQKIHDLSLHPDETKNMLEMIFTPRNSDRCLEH
Procedure, shortened: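 Human placental microsomes as the CYP19 source, with [1β-3H]androstenedione at 500 nM. Activity read by 3H2O release. Compound at 2 μM. Percent inhibition is the mean of at least three experiments (deviations <25%); values ≤5% are not significant.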

Molecule Cc1cncc(Cc2ccc(-c3ccccc3)nc2)c1 has an IC50 [1] of 2 nM, a half-life at 1 µM [2] greater than 2.5 h and a half-life at 1 µM [3] greater than 2.5 h. It also gave a half-life at 1 µM [4] of 0.267 h, an IC50 (Cytochrome P450 3A4) of 1100 nM and an inhibition at 2 µM (CYP17) of 5%. It also gave an inhibition at 2 µM (CYP19 (aromatase)) of 1%.
